Assay results from ChEMBL document CHEMBL4346672, “Antimicrobial and KPC/AmpC inhibitory activity of functionalized benzosiloxaboroles” (Eur J Med Chem, 2019).
≈ marks a conversion by molar mass, not a printed value. Calls of active or inactive are those of the source. No cut-off for these calls is given here.

Key:
Proteus mirabilis [1] = assay: Antibacterial activity against Proteus mirabilis ATCC 12453 assessed as diameter of zone inhibition measured after 18 hrs by CLSI disc diffusion method; type: functional
In short: (§1)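 Disc diffusion on Mueller-Hinton II agar. Compounds dissolved in DMSO. Strains stored at -80 °C and subcultured twice on tryptic soy agar before testing. Inhibition zones read after 35 °C, 18 h.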

Escherichia coli [2] = assay: Antibacterial activity against Escherichia coli ATCC 25922 assessed as fold reduction of MIC in presence of efflux pump inhibitor PAbetaN incubated for 18 hrs by CLSI broth microdilution method; type: functional
In short: (§2)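 MICs determined with and without PAβN at 50 mg/L in Mueller-Hinton broth containing 1 mM MgSO₄. 2-fold serial dilutions per CLSI. Fold change taken from the paired MICs after 35 °C, 18 h.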

Klebsiella pneumoniae [3] = assay: Antibacterial activity against Klebsiella pneumoniae ATCC 13883 measured after 18 hrs by CLSI broth dilution method; type: functional; conditions: ATCC 13883, 18 h
In short: (§3)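 Broth MIC in Mueller-Hinton II broth following CLSI, compounds dissolved in DMSO. Strains subcultured twice on tryptic soy agar before testing. Growth read after 35 °C, 18 h.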

Klebsiella pneumoniae [4] = assay: Antibacterial activity against Klebsiella pneumoniae ATCC 13883 assessed as fold reduction of MIC in presence of efflux pump inhibitor PAbetaN incubated for 18 hrs by broth microdilution method; type: functional; in short: as §2
Candida parapsilosis [5] = assay: Antifungal activity against Candida parapsilosis ATCC 22019 assessed as diameter of zone inhibition incubated for 24 hrs by CLSI disc diffusion method; type: functional
In short: (§4)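 Yeast disc diffusion on Mueller-Hinton agar supplemented with 2% glucose and 0.5 mg/L methylene blue. Compounds in DMSO. Yeasts subcultured on Sabouraud dextrose agar before testing. Zones read after 35 °C, 24 h.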

Staphylococcus aureus = assay: Antibacterial activity against Staphylococcus aureus ATCC 6538P measured after 18 hrs by CLSI broth dilution method; type: functional; in short: as §3
Serratia marcescens = conditions: ATCC 13880
Acinetobacter baumannii [6] = assay: Antibacterial activity against Acinetobacter baumannii ATCC 19606 assessed as diameter of zone inhibition measured after 18 hrs by CLSI disc diffusion method; type: functional; in short: as §1
[7] = test system: Staphylococcus epidermidis; assay: Antibacterial activity against Staphylococcus epidermidis ATCC 12228 assessed as diameter of zone inhibition measured after 18 hrs by CLSI disc diffusion method; type: functional; in short: as §1
Candida tropicalis = assay: Antifungal activity against Candida tropicalis IBA 171 assessed as decrease in fungal cell growth at 0.78 to 12.5 mg/L incubated for 24 hrs by CLSI broth dilution method; type: functional; conditions: IBA 171, 24 h
In short: (§5)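 Yeast broth dilution in RPMI 1640 with 2% glucose, compounds in DMSO. Yeasts pre-grown on Sabouraud dextrose agar. Growth read after 35 °C, 24 h.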

[8] = test system: Stenotrophomonas maltophilia; assay: Antibacterial activity against Stenotrophomonas maltophilia ATCC 13637 measured after 18 hrs by CLSI broth dilution method; type: functional; conditions: ATCC 13637, 18 h; in short: as §3
Candida albicans [9] = assay: Antifungal activity against Candida albicans ATCC 90028 assessed as decrease in fungal cell growth at 0.78 to 12.5 mg/L incubated for 24 hrs by CLSI broth dilution method; type: functional; conditions: ATCC 90028, 24 h; in short: as §5
Pichia kudriavzevii = assay: Antifungal activity against Candida krusei ATCC 6258 assessed as decrease in fungal cell growth at 0.78 to 12.5 mg/L incubated for 24 hrs by CLSI broth dilution method; type: functional; conditions: ATCC 6258, 24 h; in short: as §5
Pseudomonas aeruginosa [10] = assay: Antibacterial activity against Pseudomonas aeruginosa ATCC 27853 assessed as diameter of zone inhibition measured after 18 hrs by CLSI disc diffusion method; type: functional, organism-based; in short: as §1
[11] = test system: Stenotrophomonas maltophilia; assay: Antibacterial activity against Stenotrophomonas maltophilia ATCC 13637 assessed as fold reduction of MIC in presence of efflux pump inhibitor PAbetaN incubated for 18 hrs by broth microdilution method; type: functional; in short: as §2
Bacillus subtilis = assay: Antibacterial activity against Bacillus subtilis ATCC 6633 assessed as diameter of zone inhibition measured after 18 hrs by CLSI disc diffusion method; type: functional; in short: as §1
Enterococcus faecium [12] = assay: Antibacterial activity against Enterococcus faecium ATCC 6057 measured after 18 hrs by CLSI broth dilution method; type: functional; conditions: ATCC 6057, 18 h; in short: as §3
Proteus mirabilis [13] = assay: Antibacterial activity against Proteus mirabilis ATCC 12453 assessed as fold reduction of MIC in presence of efflux pump inhibitor PAbetaN incubated for 18 hrs by broth microdilution method; type: functional; in short: as §2
Enterococcus faecium [14] = assay: Antibacterial activity against Enterococcus faecium ATCC 6057 assessed as diameter of zone inhibition measured after 18 hrs by CLSI disc diffusion method; type: functional; in short: as §1
Escherichia coli [15] = assay: Antibacterial activity against Escherichia coli ATCC 25922 assessed as diameter of zone inhibition measured after 18 hrs by CLSI disc diffusion method; type: functional; in short: as §1
Saccharomyces cerevisiae = assay: Antifungal activity against Saccharomyces cerevisiae ATCC 9763 assessed as decrease in fungal cell growth at 0.78 to 12.5 mg/L incubated for 24 hrs by CLSI broth dilution method; type: functional; conditions: ATCC 9763, 24 h
In short: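 Yeast strain subcultured on Sabouraud dextrose agar for 24–48 h at 30 °C before testing. Compounds dissolved in DMSO.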

[16] = test system: Meyerozyma guilliermondii; assay: Antifungal activity against Candida guilliermondii IBA 155 assessed as decrease in fungal cell growth at 0.78 to 12.5 mg/L incubated for 24 hrs by CLSI broth dilution method; type: functional; conditions: IBA 155, 24 h; in short: as §5
Candida parapsilosis [17] = assay: Antifungal activity against Candida parapsilosis ATCC 22019 assessed as decrease in fungal cell growth at 0.78 to 12.5 mg/L incubated for 24 hrs by CLSI broth dilution method; type: functional; conditions: Lodderomyces parapsilosis, ATCC 22019, 24 h; in short: as §5
[18] = test system: Bordetella bronchiseptica; assay: Antibacterial activity against Bordetella bronchiseptica ATCC 4617 assessed as diameter of zone inhibition measured after 18 hrs by CLSI disc diffusion method; type: functional; in short: as §1
Candida albicans [19] = assay: Antifungal activity against Candida albicans ATCC 90028 assessed as diameter of zone inhibition incubated for 24 hrs by CLSI disc diffusion method; type: functional; in short: as §4
[20] = test system: Meyerozyma guilliermondii; assay: Antifungal activity against Candida guilliermondii IBA 155 assessed as diameter of zone inhibition incubated for 24 hrs by CLSI disc diffusion method; type: functional; in short: as §4
Proteus mirabilis [21] = assay: Antibacterial activity against Proteus mirabilis ATCC 12453 measured after 18 hrs by CLSI broth dilution method; type: functional; conditions: ATCC 12453, 18 h; in short: as §3
Burkholderia cepacia = assay: Antibacterial activity against Burkholderia cepacia ATCC 25416 assessed as diameter of zone inhibition measured after 18 hrs by CLSI disc diffusion method; type: functional; in short: as §1
Acinetobacter baumannii [22] = assay: Antibacterial activity against Acinetobacter baumannii ATCC 19606 measured after 18 hrs by CLSI broth dilution method; type: functional; conditions: ATCC 19606, 18 h; in short: as §3
Enterococcus faecalis = assay: Antibacterial activity against Enterococcus faecalis ATCC 29212 measured after 18 hrs by CLSI broth dilution method; type: functional; conditions: ATCC 29212, 18 h; in short: as §3
[23] = Dissociation constant, pKa1 of compound in 0.1 M NaOH by potentiometric analysis; type: physicochemical
Pseudomonas aeruginosa [24] = assay: Antibacterial activity against Pseudomonas aeruginosa ATCC 27853 measured after 18 hrs by CLSI broth dilution method; type: functional; conditions: ATCC 27853, 18 h; in short: as §3
[25] = test system: Bordetella bronchiseptica; assay: Antibacterial activity against Bordetella bronchiseptica ATCC 4617 measured after 18 hrs by CLSI broth dilution method; type: functional; conditions: ATCC 4617, 18 h; in short: as §3

| Compound | diameter of the inhibition zone (DIZ) (Proteus mirabilis [1]) | fold change (FC) (Escherichia coli [2]) | MIC (Klebsiella pneumoniae [3]) | fold change (FC) (Klebsiella pneumoniae [4]) | diameter of the inhibition zone (DIZ) (Candida parapsilosis [5]) | MIC (Staphylococcus aureus) | DIZ (Serratia marcescens) | diameter of the inhibition zone (DIZ) (Acinetobacter baumannii [6]) | diameter of the inhibition zone (DIZ) [7] | MIC (Candida tropicalis) | MIC [8] | MIC (Candida albicans [9]) | MIC (Pichia kudriavzevii) | diameter of the inhibition zone (DIZ) (Pseudomonas aeruginosa [10]) | fold change (FC) [11] | diameter of the inhibition zone (DIZ) (Bacillus subtilis) | MIC (Enterococcus faecium [12]) | fold change (FC) (Proteus mirabilis [13]) | diameter of the inhibition zone (DIZ) (Enterococcus faecium [14]) | diameter of the inhibition zone (DIZ) (Escherichia coli [15]) | further results |
| --- | --- | --- | --- | --- | --- | --- | --- | --- | --- | --- | --- | --- | --- | --- | --- | --- | --- | --- | --- | --- | --- |
| C[Si]1(C)OB(O)c2cc(F)c(F)cc21 | inactive | 32 | > 400 µg/mL | 4 | 18 mm | 50 µg/mL (≈ 234 µM) | inactive | inactive | 28 mm | 0.78 µg/mL (≈ 3.64 µM) | 400 µg/mL (≈ 1870 µM) | 50 µg/mL (≈ 234 µM) | 50 µg/mL (≈ 234 µM) | inactive | 16 | 25 mm | 200 µg/mL (≈ 934 µM) | 2 | inactive | inactive | MIC (Saccharomyces cerevisiae): 3.12 µg/mL (≈ 14.6 µM); MIC [16]: 6.25 µg/mL (≈ 29.2 µM); MIC (Candida parapsilosis [17]): 100 µg/mL (≈ 467 µM); diameter of the inhibition zone (DIZ) [18]: inactive; diameter of the inhibition zone (DIZ) (Candida albicans [19]): 16 mm; diameter of the inhibition zone (DIZ) [20]: 30 mm; MIC (Proteus mirabilis [21]): 400 µg/mL (≈ 1870 µM); diameter of the inhibition zone (DIZ) (Burkholderia cepacia): inactive; MIC (Acinetobacter baumannii [22]): > 400 µg/mL; MIC (Enterococcus faecalis): 400 µg/mL (≈ 1870 µM); pKa [23]: 6.8; MIC (Pseudomonas aeruginosa [24]): > 400 µg/mL; MIC [25]: 400 µg/mL (≈ 1870 µM) |
| C[Si]1(C)OB(O)c2ccc(Cl)cc21 | inactive | 64 | 400 µg/mL (≈ 1880 µM) | 32 | 18 mm | 50 µg/mL (≈ 235 µM) | inactive | 13 mm | 33 mm | 6.25 µg/mL (≈ 29.4 µM) | 100 µg/mL (≈ 471 µM) | 12.5 µg/mL (≈ 58.8 µM) | 25 µg/mL (≈ 118 µM) | inactive | 16 | 34 mm | 50 µg/mL (≈ 235 µM) | 4 | 14 mm | inactive | MIC (Saccharomyces cerevisiae): 6.25 µg/mL (≈ 29.4 µM); MIC [16]: 25 µg/mL (≈ 118 µM); MIC (Candida parapsilosis [17]): 25 µg/mL (≈ 118 µM); diameter of the inhibition zone (DIZ) [18]: 11 mm; diameter of the inhibition zone (DIZ) (Candida albicans [19]): 28 mm; diameter of the inhibition zone (DIZ) [20]: 30 mm; MIC (Proteus mirabilis [21]): > 400 µg/mL; diameter of the inhibition zone (DIZ) (Burkholderia cepacia): 11 mm; MIC (Acinetobacter baumannii [22]): 400 µg/mL (≈ 1880 µM); MIC (Enterococcus faecalis): 100 µg/mL (≈ 471 µM); pKa [23]: 7.3; MIC (Pseudomonas aeruginosa [24]): > 400 µg/mL; MIC [25]: 400 µg/mL (≈ 1880 µM) |
| C[Si]1(C)OB(O)c2c(F)c(F)c(F)c(F)c21 | 11 mm | 32 | > 400 µg/mL | 16 | 21 mm | 25 µg/mL (≈ 100 µM) | inactive | 12 mm | 17 mm | 1.56 µg/mL (≈ 6.24 µM) | 400 µg/mL (≈ 1600 µM) | 200 µg/mL (≈ 800 µM) | 200 µg/mL (≈ 800 µM) | inactive | 16 | 20 mm | 200 µg/mL (≈ 800 µM) | 2 | 11 mm | 18 mm | MIC (Saccharomyces cerevisiae): 25 µg/mL (≈ 100 µM); MIC [16]: 50 µg/mL (≈ 200 µM); MIC (Candida parapsilosis [17]): 50 µg/mL (≈ 200 µM); diameter of the inhibition zone (DIZ) [18]: 15 mm; diameter of the inhibition zone (DIZ) (Candida albicans [19]): 15 mm; diameter of the inhibition zone (DIZ) [20]: 14 mm; MIC (Proteus mirabilis [21]): 400 µg/mL (≈ 1600 µM); diameter of the inhibition zone (DIZ) (Burkholderia cepacia): inactive; MIC (Acinetobacter baumannii [22]): 400 µg/mL (≈ 1600 µM); MIC (Enterococcus faecalis): 200 µg/mL (≈ 800 µM); pKa [23]: 4.7; MIC (Pseudomonas aeruginosa [24]): > 400 µg/mL; MIC [25]: 100 µg/mL (≈ 400 µM) |
